Screening results as filed in PubChem BioAssay.
NR2E3 ag-1: human photoreceptor-specific nuclear receptor agonism. AID 602229. CHO-S Gal4-NCOR/VP16-NR2E3 two-hybrid, luciferase. 360,000 compounds, 0.35% hits. Q9Y5X4. inhibition of corepressor binding, % at 3.98 µM;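 active = inhibition above the mean of all tested compounds plus 3 SD, cut at about 70% in these data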;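 also: higher means lower luciferase signal from less NR2E3 corepressor binding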
rCAG binder: molecules binding r(CAG) RNA repeats. 370,000 compounds, 1.3% hits. inhibition, % at 3 µM. AID 651821. r(CAG) RNA repeat, TO-PRO-1 dye displacement fluorescence;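 active = inhibition above the plate cutoff, the mean of all test compounds on that plate plus 3 SD, cut at about 35% in these data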;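 also: higher means more dye released from RNA so lower well fluorescence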
PG9 Ab binder: binds the HIV-1 gp120 antibody PG9. TR-FRET gp120-PG9 antibody binding. inhibition, % at 6.7 µM. 360,000 compounds, 0.43% hits. AID 624416; in the data active = inhibition above about 8.5%
NR2E3 ag-2: NR2E3 (human) agonism; Q9Y5X4; GST-NR2E3/biotin-RetCOR TR-FRET, 1536-well; inhibition of corepressor binding, % at 4.78 µM; 320,000 compounds, 0.12% hits; AID 2300;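 active = percent inhibition above the cutoff of mean plus 3 SD of all tested compounds, set per screening campaign, cut at about 20% in these data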
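Material: NR2E3–RetCOR corepressor complex / Incubation: Compound–protein incubation for 5 h at 4 °C / Dosing: compound at 4.8 µM, single dose / Detection: time-resolved FRET / Benchmarks: high control biotin, low control 0.6% DMSO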
NR1D1 modulator: modulates human Rev-erb alpha binding to DNA; P20393; Rev-erbα–FITC-DNA binding, fluorescence polarization, 90 min; activity, % at 10 µM; 370,000 compounds, 0.79% hits;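 active = activity above about 14%, limit read from the data; passing the limit was not always enough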
Target sequence (P20393 whole entry, looked up): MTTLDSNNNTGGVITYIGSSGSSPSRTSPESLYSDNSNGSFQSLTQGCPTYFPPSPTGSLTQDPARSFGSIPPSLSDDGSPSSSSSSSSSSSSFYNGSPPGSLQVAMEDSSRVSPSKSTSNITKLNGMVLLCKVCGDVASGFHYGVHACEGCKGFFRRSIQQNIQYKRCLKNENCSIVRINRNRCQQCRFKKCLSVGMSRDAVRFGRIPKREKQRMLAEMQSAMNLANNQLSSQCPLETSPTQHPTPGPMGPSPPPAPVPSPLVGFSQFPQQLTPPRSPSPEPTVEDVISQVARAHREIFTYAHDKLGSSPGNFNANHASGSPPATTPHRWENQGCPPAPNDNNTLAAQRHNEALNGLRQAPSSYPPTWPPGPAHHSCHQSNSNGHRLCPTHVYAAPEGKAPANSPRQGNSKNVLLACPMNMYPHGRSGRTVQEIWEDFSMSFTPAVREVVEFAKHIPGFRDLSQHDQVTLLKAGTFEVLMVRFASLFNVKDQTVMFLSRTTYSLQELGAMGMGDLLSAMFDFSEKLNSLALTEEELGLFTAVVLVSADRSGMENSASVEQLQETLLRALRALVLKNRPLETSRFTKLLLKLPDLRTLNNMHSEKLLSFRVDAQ
Rev-erbA confirm: Rev-erb alpha (human) modulation, hit confirmation | shares compounds with NR1D1 modulator | Rev-erb alpha FITC-DNA binding, fluorescence polarization, 90 min | activation, % at 25 µM | 3,000 compounds, 61% hits | AID 1259319;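 active = activation at or above a set limit, or at least 3 SD above the negative control mean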
RORg counter: affects RORgamma DNA binding in a Rev-erb alpha counter-screen | purified RORgamma protein-FITC-DNA binding, fluorescence polarization | shares compounds with NR1D1 modulator | IC50, µM | 910 compounds, 8% hits;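 active = Compounds whose fitted half-maximal concentration for disrupting protein-DNA binding is below 10 micromolar; the record names Rev-erb in its text, so the target is in doubt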
Of the large screens only hits and unclear results are named; the others gave an inactive call (follow-up assays come after a bar, where shown). Sampled rows, rich in hits. Any-hit rate of the full collection: about 2.6%.

CCCCOC(=O)c1cc(C)nc2ccc(Br)cc12	NR1D1 modulator 44 | Rev-erbA confirm 33 | RORg counter inactive
CCOc1ccccc1N=Cc1c(O)c2ccccc2oc1=O	NR1D1 modulator 36 | Rev-erbA confirm inactive
CCOC(=O)C1=C(C(=O)OCC)C2N(Cc3ccc(C#N)cc3)c3ccccc3[C@@]23C[C@@H](C(=O)OC)N(S(=O)(=O)c2ccc(C)cc2)C3=N1 (stereo not given in full)	none (no result: NR2E3 ag-1, NR2E3 ag-2)
Cc1c(Cl)ccc2c(C(N)=O)cc(-c3ccccn3)nc12	NR1D1 modulator 41 | Rev-erbA confirm 35 | RORg counter inactive
COc1ccc(-c2ccc(C3C(C#N)=C(N)Oc4n[nH]c(C)c43)o2)cc1 (stereo not given)	NR1D1 modulator 22 | Rev-erbA confirm 19
Fc1ccc(-[n+]2nc(Nc3ccccc3)sc2-c2ccc(OCc3ccccc3)cc2)cc1	NR1D1 modulator 156 | Rev-erbA confirm inactive
C[C@H](CO)N1C[C@H](C)[C@@H](CN(C)S(C)(=O)=O)Oc2ccc(N(C)C)cc2C1=O	none (no result: NR2E3 ag-2)
COc1ccc(C(=O)Nc2nc(C)c(C(C)=O)s2)cc1S(=O)(=O)N1CCOCC1	NR1D1 modulator 58 | Rev-erbA confirm 144 | RORg counter inactive
COc1ccc(/C=N/n2c(-c3cc(C)[nH]n3)n[nH]c2=S)cc1OC	none
Cc1cc(NC(=O)CSc2nc3c(cc2C#N)CCCC3)no1	NR1D1 modulator 35 | Rev-erbA confirm 26
O=C(CCc1c[nH]c2ccccc12)NCc1cccc(Cl)c1	none
CN1C(=O)N(C)c2ccc(Br)c3cccc1c23	NR1D1 modulator 89 (no result: NR2E3 ag-2) | Rev-erbA confirm 81 | RORg counter inactive
O=C(Nc1ccc(Cl)cc1)Nc1ccccc1C(=O)O	none
Cc1[nH]c2ccccc2c1/C=C/c1cc[n+](C)cc1	NR1D1 modulator 251 (no result: NR2E3 ag-2) | Rev-erbA confirm 172 | RORg counter inactive
CCCCN(C(=O)CCN1C(=O)C2CC=CCC2C1=O)c1c(N)n(CCCC)c(=O)[nH]c1=O (stereo not given)	none (no result: NR2E3 ag-2)
CCCCOCC1CN(Cc2ccccc2OC)S(=O)(=O)c2cc(Cl)ccc2O1 (stereo not given)	none (no result: NR2E3 ag-1, NR2E3 ag-2)
CC(C(=O)N1CCc2ccccc21)N1CCN(c2cccc(C(F)(F)F)c2)CC1 (stereo not given)	none
CC(C)Nc1nc(-c2cccnc2)nc(-c2ccccc2)c1C#N	NR1D1 modulator 23 | Rev-erbA confirm inactive
C=CCOc1ccc(/C(O)=C2\C(=O)C(=O)N(CCN(C)C)C2c2cccs2)cc1 (stereo not given)	NR1D1 modulator 29 | Rev-erbA confirm 35 | RORg counter inactive
O=C(COC(=O)c1cc(S(=O)(=O)N2CCCCC2)ccc1N1CCOCC1)c1ccccc1Cl	none (no result: NR2E3 ag-2)
O=C(c1ccccc1)n1ccc2ccc(-c3ccc4ccn(C(=O)c5ccccc5)c4c3)cc21	none (no result: NR2E3 ag-1, PG9 Ab binder, NR2E3 ag-2)
COc1ccc(Oc2c(Cl)cnn(CC(=O)C(c3ccccc3)c3ccccc3)c2=O)cc1	NR1D1 modulator 78 (no result: NR2E3 ag-1, PG9 Ab binder, NR2E3 ag-2) | Rev-erbA confirm 57 | RORg counter inactive
COc1cc(C=O)c(Br)cc1OCc1ccc(C)cc1	NR1D1 modulator 18 | Rev-erbA confirm inactive
Cc1ccc(-c2nn3c(C)nnc3s2)cc1NCc1c(F)cccc1Cl	NR1D1 modulator 23 | Rev-erbA confirm inactive
COC(=O)c1ccc(Cn2ccc3ccc(-c4ccc5ccn(C(=O)c6ccc(C)cc6)c5c4)cc32)cc1	NR1D1 modulator 50 (no result: NR2E3 ag-1, PG9 Ab binder, NR2E3 ag-2) | Rev-erbA confirm 62 | RORg counter 1.4
Cc1n[nH]c(C)c1CCNC(=O)C1CCC(=O)N(Cc2ccccc2F)C1 (stereo not given)	NR1D1 modulator 17 | Rev-erbA confirm inactive
COc1ccc(NC(=O)CSc2nnc(-c3ccco3)c(-c3ccco3)n2)cc1OC	none
Cc1ccc2nc(N3C(=O)C(O)=C(C(=O)c4ccc(C)o4)C3c3ccco3)sc2c1 (stereo not given)	none
CC1CN(C(=O)COC(=O)c2ccc(F)cc2Cl)CC(C)O1 (stereo not given)	none
Cc1ccc(C(=O)n2ccc3ccc(-c4ccc5ccn(Cc6ccccc6)c5c4)cc32)cc1	NR1D1 modulator 39 (no result: NR2E3 ag-1, PG9 Ab binder, NR2E3 ag-2) | Rev-erbA confirm 27
COC(=O)[C@]12CCCCC=C1N(Cc1ccccc1)C(=O)[C@H](CC(=O)NCc1ccc(OC)c(OC)c1)C2	none (no result: NR2E3 ag-2)
CCN(CC)c1ccc(/C=C(/C#N)C(=O)NCc2ccccc2)o1	NR1D1 modulator 25 | Rev-erbA confirm inactive
N#Cc1cc2c(nc1SCc1ccccc1)CCC2	NR1D1 modulator 45 | Rev-erbA confirm 25
O=C(CSc1nnc2scc(-c3ccccc3)n12)Nc1nsc(-c2ccccc2)n1	NR1D1 modulator 44 (no result: rCAG binder, PG9 Ab binder) | Rev-erbA confirm 39 | RORg counter inactive
CCn1c(=O)c(CCC(=O)NCC2CCCO2)c(C)c2c(C)nn(-c3ccc(C)cc3)c21 (stereo not given)	NR1D1 modulator 20 | Rev-erbA confirm inactive
O=C(CCc1c[nH]c2ccccc12)NCCc1ccc2c(c1)OCCO2	NR1D1 modulator 28 | Rev-erbA confirm 32 | RORg counter inactive
CCN(CC)C(=O)Cn1c(C)c(/C=C/c2cc[n+](C)cc2)c2ccccc21	NR1D1 modulator 158 | Rev-erbA confirm 139 | RORg counter inactive
CCCC(=O)N=C1SC2CS(=O)(=O)CC2N1c1ccc(-c2nc3ccc(C)cc3s2)cc1 (stereo not given)	NR1D1 modulator 38 | Rev-erbA confirm inactive
O=C(O)/C(=C\c1cccc(F)c1)c1ccc(S(=O)(=O)N2CCCCC2)s1	none
COc1ccc2c(c1)C=C(CN1CCC(CO)(CCc3ccccc3)CC1)CO2	none
C[C@@H]1CN([C@H](C)CO)C(=O)CCCn2cc(nn2)CO[C@H]1CN(C)S(=O)(=O)c1ccccc1F	none (no result: NR2E3 ag-2)
CC(C)Nc1nc(-c2ccncc2)nc(-c2ccc(Cl)cc2)c1C#N	NR1D1 modulator 20 | Rev-erbA confirm inactive
Cc1cc(N2CCN(C(=O)OC(C)(C)C)C[C@H]2C)ccc1N1CCN(Cc2ccccc2)[C@@H](C)C1	none (no result: NR2E3 ag-1, NR2E3 ag-2)
O=C(Nc1ccnc(=O)[nH]1)c1sc2ccccc2c1Cl	NR1D1 modulator 37 | Rev-erbA confirm 23
Cc1ccc(S(=O)(=O)NC(=O)C2(C)CCN2C(=O)Cc2cc(F)ccc2F)nc1 (stereo not given)	none (no result: NR2E3 ag-2)
Cn1nc(N)c2c(-c3ccccc3)c(C#N)c(N)nc21	none
COC(=O)C1=C(C)N(C)C(=NCc2ccc(OC)cc2)NC1c1ccc(Cl)cc1 (stereo not given)	none (no result: NR2E3 ag-1, NR2E3 ag-2)
CCCCOc1ccc(C(=O)n2ccc3ccc(-c4ccc5ccn(Cc6ccc(OC)cc6)c5c4)cc32)cc1	NR1D1 modulator 35 (no result: NR2E3 ag-1, PG9 Ab binder, NR2E3 ag-2) | Rev-erbA confirm inactive
COC(=O)C1=C(C)N(Cc2ccc(Br)cc2)C(=S)NC1c1ccccc1 (stereo not given)	none (no result: NR2E3 ag-1, NR2E3 ag-2)
COC(=O)c1cc(=O)nc(NN=Cc2ccccc2)s1	none (no result: NR2E3 ag-1, NR2E3 ag-2)
CCOc1ccc(NC(=O)Nc2ccc3nsnc3c2)cc1	none
CCCCOc1ccc(C(=O)n2ccc3ccc(-c4ccc5ccn(Cc6cccc(C(=O)OC)c6)c5c4)cc32)cc1	NR1D1 modulator 37 (no result: NR2E3 ag-1, PG9 Ab binder, NR2E3 ag-2) | Rev-erbA confirm 21
Nc1ccc(-c2nc3ccc(C(=O)O)cc3s2)cc1	none
N#Cc1ccccc1Sc1ccccc1C(=O)OCC(=O)NC12CC3CC(CC(C3)C1)C2	none
COc1cccc(CNC(=O)COC(=O)c2cc(Br)c(Br)s2)c1	NR1D1 modulator 21 | Rev-erbA confirm 18
